A selection: hits, their analogues and other compounds. The true share with any hit is near 1.6%.
DNA FID counter = counter-screen for HCV NS3 helicase inhibitors: DNA intercalator displacement; DNA fluorescent intercalator displacement, fluorescence; inhibition, % at 7.9 µM; hit rate 0.17% among 290,000; in the data active means inhibition above about 37%;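 further: higher means more ethidium bromide displaced from hairpin DNA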
HCV core dimer = HCV core protein dimerization inhibition; TR-FRET GST/Flag-core106 dimerization, 1536-well; inhibition, % at 5 µM; hit rate 0.33% among 300,000; AID 1899;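 active means inhibition above the mean of all tested compounds plus 3 SD, set per screening campaign, cut at about 45% in these data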
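Test system: GST/Flag-tagged HCV core106 proteins; Medium: KF-containing HEPES buffer, pH 7.45, DTT, CHAPS, BSA; Times: compound-protein-antibody incubation 4 h at 22.5 °C; Detection: TR-FRET 671 and 617 nm emission; Benchmarks: wells lacking GST-core106 and wells with excess unlabelled core106.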
VIM-2 inhibitor = blocks Pseudomonas aeruginosa VIM-2 metallo-beta-lactamase; inhibition, % at 5.6 µM; purified VIM-2, nitrocefin hydrolysis, epi-absorbance fluorescence; hit rate 0.89% among 290,000; AID 1527;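 active means inhibition above the mean of all tested compounds plus 3 SD, cutoff set per screening run, cut at about 7.5% in these data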;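 further: red hydrolysis product quenches plate fluorescence so inhibitors raise well fluorescence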
IMP-1 inhibitor = inhibitors of Pseudomonas aeruginosa IMP-1 metallo-beta-lactamase; inhibition, % at 5.6 µM; hit rate 0.45% among 290,000; purified IMP-1, nitrocefin hydrolysis, epi-absorbance fluorescence;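 active means inhibition above the mean plus 3 SD of all compounds in the same screening run, cut at about 4.5% in these data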
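System: purified recombinant IMP-1 beta-lactamase. Medium: Zinc- and detergent-supplemented HEPES buffer, pH 7.1. Compound: one 5.6 µM dose […]. Schedule: 15 min preincubation plus 25 min reaction at 25 °C. Technique: Epi-absorbance fluorescence, 480 nm excitation, 530 nm emission.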
Numbers stand for hits; - = inactive; . = no result given.

SMILES	DNA FID counter	HCV core dimer	VIM-2 inhibitor	IMP-1 inhibitor
O=C(Nc1nn[nH]n1)C12CC3CC(CC(C3)C1)C2	-	-	9.0	-
CNC(=O)c1c(C)[nH]c(=S)c(C#N)c1-c1ccco1	-	-	-	18
COc1ccc2ccccc2c1C(=O)/C=C\c1ccoc1	-	-	-	6.6
CCCCN(C)CCNC(=O)c1cc2c(-c3cccc(OC)c3)nn(C)c2s1	-	-	10	-
CCCc1cc(=O)oc2c3c(c(Cl)cc12)OCN(CCCO)C3	-	-	-	10
CC(C)Cc1nnc(NC(=O)Cc2cccs2)s1	-	67	-	-
O=C(O)C1Sc2[nH]c(=O)sc2C2c3cc(Br)ccc3OC(=O)C12 (configuration not stated)	-	-	-	5.5
Cn1c(=O)c2sccc2n2c(CCCC(=O)NC3CCN(Cc4ccccc4)CC3)nnc12	-	-	10	-
COc1ccc(/C(N)=N/OC(=O)CSc2ccc(C)cc2)cc1	-	-	-	-
O=C(COc1ccc2c(c1)CCC2)N1CCc2ccccc21	-	-	-	-
CCOC(=O)c1c(-c2ccco2)csc1NC(=O)COC(=O)c1cnc(C)cn1	.	52	.	.
O=C(Nc1ccc(C2=NCCN2)cc1)c1ccc(C(=O)Nc2ccc(C3=NCCN3)cc2)c(Cl)c1	37	-	-	-
O=C(O)C(c1ccccc1)N1C(=O)/C(=C\c2ccc(-c3ccccc3Cl)o2)SC1=S (configuration not stated)	-	-	-	9.4
Cc1ccc(C2=NN=C(NC(=O)CSc3nnc4c5ccccc5n(C)c4n3)SC2)cc1	-	-	-	-
O=C(NC1CCCC1)C(c1ccccc1F)N(C(=O)Cc1cccs1)c1ccc2c(c1)OCCO2 (configuration not stated)	-	-	-	-
CCOC(=O)Cc1nnc(NC(=O)CSc2ccc(C)cc2)s1	-	-	-	-
Cc1cc(=O)oc2cc(OCC(=O)N3CC[C@@]4(O)CCCC[C@H]4C3)c(Cl)cc12	-	-	-	-
Cc1nn2c(N3CCCC3)c3c(nc2c1-c1ccccc1)CCC3	-	-	-	-
CC(C)CN(C(=O)COC(=O)c1cc2c(s1)CCC2)C1CCS(=O)(=O)C1 (configuration not stated)	-	88	-	-
S=c1[nH]nc(CN2CCCC2)n1Cc1ccccc1	-	-	-	-
COCCCNC(=O)Cn1c(=O)n(CC(=O)NCCc2ccc(OC)c(OC)c2)c(=O)c2sccc21	-	-	-	-
COc1cccc(NC(=O)CN(C)C(=O)CCc2nc3sc4c(c3c(=O)[nH]2)CCCC4)c1	-	49	-	-
O=C(N/N=C/c1ccc2ccccc2c1)c1ccc(COc2ccc3c(c2)CCC3)o1	-	50	-	-
Cc1c(OC(C)C(=O)NCCN2CCOCC2)ccc2c3c(c(=O)oc12)CCCC3 (configuration not stated)	-	-	9.6	-
O=C(c1ccc(S(=O)(=O)Nc2ccccc2)cc1)N1CCCCCCC1	-	-	-	-
SMILES	DNA FID counter	HCV core dimer	VIM-2 inhibitor	IMP-1 inhibitor
CC(=O)C1=C(O)C(=O)N(CC#N)C1c1cccs1 (configuration not stated)	-	-	-	6.2
CC(C)(C)C(=O)NC(=S)Nc1ccc(Cc2ccncc2)cc1	-	-	-	7.7
CCOC(=O)c1c(NC(=O)c2cccc(N3C(=O)CCC3=O)c2)sc2c1CCN(CC)C2	-	-	7.9	-
Cc1ccccc1-n1c(-c2csc(C)c2C)n[nH]c1=S	-	-	11	-
COC(=O)COc1ccc(-c2nn(C)c(=O)c3ccccc23)cc1	-	-	-	-
O=C(O)c1cccc(S(=O)(=O)N2CCC(Cc3ccccc3)CC2)c1	-	-	-	-
COc1cc2cc(CN(Cc3nnnn3Cc3ccco3)C3CCCCC3)c(=O)[nH]c2cc1OC	-	-	9.3	-
S=c1[nH]nc(-c2ccc3ccccc3n2)n1-c1ccc2ncccc2c1	-	-	-	-
CCCn1c(=O)c2sccc2n2c(CCCC(=O)NCc3cccnc3)nnc12	-	-	-	-
Oc1ccccc1OCCOc1ccccc1OCCOc1ccccc1O	-	-	-	-
COc1ccccc1Cn1c(=O)oc2ccc(C)cc21	-	-	-	-
Nc1cccc2c1C(=O)N(CCOc1ccccc1F)C2=O	-	-	-	6.8
CSc1ncc(CN2CCCC(C(=O)Nc3ccc(-c4ccco4)cc3)C2)cn1 (configuration not stated)	-	57.3	-	-
N#C/C(=C\c1ccc(C(=O)O)cc1)S(=O)(=O)c1cc(Br)ccc1Br	-	-	-	-
NC(CC(=O)OC1CCCCC1)C(=O)OC1CCCCC1 (configuration not stated)	-	-	-	5.4
CCCN1CCN(CCCNC(=O)Cn2nc(-c3ccc(Cl)cc3)ccc2=O)CC1	-	-	-	-
O=C(COc1ccc(Cl)cc1Cl)NCCCn1ccnc1	-	-	-	-
Cc1cccc(NC(=O)c2ccc(C3SCC(=O)N3CCc3ccccc3)cc2)c1 (configuration not stated)	-	-	-	-
N#Cc1cccc2c1-c1ccccc1/C2=N/NC(N)=O	-	-	10	-
CC(=O)c1cccc(N(CC(=O)NC2CCCC2)C(=O)c2ccc(C)s2)c1	-	-	-	-
Cc1c2ccccc2cc[n+]1CCCS(=O)(=O)[O-]	-	-	-	-
O=C(CCCN1C(=O)/C(=C/c2ccco2)SC1=S)Nc1ccccc1C(=O)O	-	-	-	-
COc1ccc(/C=C/c2cccc[n+]2C)c(O)c1	-	-	-	-
Cc1cc(C)n2c(nc3ccccc32)c1C(=O)NN	-	-	-	-
Cc1ccc(S(=O)(=O)N2CCCCC2)cc1NC(=O)CSc1ccc2c(c1)OCCO2	-	-	-	7.1
SMILES	DNA FID counter	HCV core dimer	VIM-2 inhibitor	IMP-1 inhibitor
CCOc1ccc(CCNC(=O)c2nn(C)c3c2CS(=O)(=O)c2ccccc2-3)cc1OCC	-	-	-	-
NC(=O)C1CCN(C(=O)/C=C/c2ccccc2[N+](=O)[O-])CC1	-	-	-	-
O=C(O)CN1C(=O)c2cccc3c(Br)ccc1c23	-	-	-	-
CCN(CC)CCCOc1nc(C)nc2c1oc1ccccc12	-	.	31	-
CCNC(=O)C1CCCN1C(=O)C(CCCN=C(N)N)NC(=O)C(CC(C)C)NC(=O)C(Cc1cn(Cc2ccccc2)cn1)NC(=O)C(Cc1ccc(O)cc1)NC(=O)C(CO)NC(=O)C(Cc1c[nH]c2ccccc12)NC(=O)C(Cc1cnc[nH]1)NC(=O)C1CCC(=O)N1 (configuration not stated)	43.6	-	-	-
COc1ccc(N(C)C(=O)c2cc3c(Cl)nc4ccccc4c3s2)cc1	-	-	-	-
COc1ccc(-n2c(-c3cccc(C)c3[N+](=O)[O-])n[nH]c2=S)cc1	-	-	38	-
O=C(c1cc2ccccc2o1)N1CCN=C1SCc1cccnc1	-	-	9.4	-
CNC(=O)COc1ncnc2sccc12	-	.	-	-
COc1cc(CNCc2ccncc2)cc(OC)c1OC	-	-	-	6.1
CC(C)OC(=O)NC(c1ccccc1)C(Cl)(Cl)Cl (configuration not stated)	-	-	-	-
CCOC(=O)c1c(NC(=O)c2ccc(S(=O)(=O)N3CCOCC3)cc2)sc2c1CC(C)(C)NC2(C)C	-	-	-	-
